Only some compounds are listed: those with a hit (about 12% of all), similar ones and a draw of the others.
MT stabilizer – microtubule stabilizers in HeLa cells. 0.83% of 200,000 active. % tubulin-high responders, % at 10 µM. HeLa tubulin immunostaining HCS, 24 h; share of cells brighter than vehicle mean+2SD;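 active means plate Z-score above 3 for both tubulin-high and condensed-nucleus cell shares, with cell loss under 80%, at 10 µM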;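 further: anti alpha tubulin signal scored within the nucleus-defined area of each cell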
Lmaj promast – Leishmania major promastigote growth inhibition | Leishmania major promastigotes, resazurin fluorescence viability | inhibition, % at 10 µM | 9% of 200,000 active | AID 1063; in the data active means inhibition above about 50%;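 further: promastigotes grown with compound for 44 hours at 28 °C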
CHOP inh – inhibitors of CHOP induction in ER stress response | 3.8% of 220,000 active | AID 2732 | inhibition, % at 10 µM | CHO-K1 CHOP-promoter luciferase, tunicamycin-induced, 15-18 h;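 active means compounds that reduced the stress-induced luciferase reporter signal by more than about 70% of percent inhibition, limit read from the data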
Dynein transport – blocks dynein driven cargo transport along microtubules; 3617.4 mouse cells, GR-EGFP nuclear translocation imaging; test concentration mostly 20 µM; stimulated with dexamethasone, 1 µM; stronger effect = lower value; z-score, hits read low; 0.47% of 220,000 active; AID 1381;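 active means plate z-score of nuclear minus cytoplasmic receptor signal below a set negative limit, without overly bright fluorescence or cell loss, cut at about -3.5 in these data, passing the limit was not always enough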;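 further: z-score of nuclear minus cytoplasmic ring GR-EGFP intensity difference per well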
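Buffer or medium: tetracycline-free induction medium containing charcoal-stripped FBS / Reagent: dexamethasone agonist, 1.0 µM final, for 30 min / Technique: automated 10x imaging of fixed Hoechst-stained cells / Times: induction 48 h, compound 1 h, agonist 30 min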
bCat nuc transl – alters nuclear translocation of beta-catenin in HeLa cells; immunofluorescence imaging; nuclear translocation activity, % at 5 µM; 0.3% of 190,000 active; AID 1665;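 active means nuclear translocation activity above 50% at 5 µM, with a well cell count of 50 or more; inconclusive means wells under 50 cells across six images, flagged as toxic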;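 further: per-cell ratio of nuclear to cytoplasmic median beta-catenin stain intensity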
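System: HeLa cells, endogenous beta-catenin; compound dosing: 5 µM primary single dose, 0.1% DMSO, 0.02–20 µM confirmation series; incubation: 24 h compound exposure at 37°C, 5% CO2; signal: beta-catenin immunofluorescence imaging with DAPI; evaluation: % activation, nuclear-to-cytoplasmic median beta-catenin signal ratio per cell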
Autophagy mod – modulators of autophagy; MEF GFP-LC3 puncta imaging; test concentration mostly 10 µM; 0.98% of 190,000 active; calls only at 10 µM (by protocol);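 active means percentage of spot-positive cells more than 3 SD above its plate mean, without a fluorescence outlier flag or 80% toxicity; inconclusive means no clear call, values can overlap the other calls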
Dynein confirm – dynein cargo transport inhibition, confirmation; 69% of 1,000 active; shares compounds with Dynein transport; calls only at 20 µM; 3617.4 GR-EGFP nuclear translocation imaging, dexamethasone-induced;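 active means inhibition of receptor movement into the nucleus at or above a set limit in both runs, with normal cell brightness and cell count; inconclusive means limit reached in only one run, brightness and count normal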;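 further: dexamethasone at 1 µM final in well for 30 min; nuclear minus cytoplasmic GR-EGFP mean intensity difference in channel 2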
CHOP confirm – confirmation of CHOP induction inhibitors. shares compounds with CHOP inh. CHO-CHOP promoter luciferase reporter, tunicamycin-induced, luminescence. inhibition, % at 10 µM. 45% of 2,100 active;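 active means mean of three repeat readings of reporter signal inhibition above a set limit, cut at about 70% in these data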
Numbers stand for hits; n = inactive; u = inconclusive; x = no result given; + = active, no number.

SMILES	MT stabilizer	Lmaj promast	CHOP inh	Dynein transport	bCat nuc transl	Autophagy mod	Dynein confirm	others
CCOC(=O)C(=O)Nc1cc(C)on1	n	n	n	n	n	n	x
O=C1C(Cl)=C(NCCN2CCCCC2)C(=O)c2ccccc21	n	99	n	-4.2	n	n	+
CSc1cccc(NC(=O)/C=C/c2cccc(Cl)c2)c1	n	n	n	n	x	n	x
Cc1cc(C)nc(N/N=C/c2ccccc2)n1	n	n	n	n	n	n	x
Cc1ccc(CN2CCN(/N=C/c3ccc(C(=O)O)cc3)CC2)c(C)c1	n	n	n	n	n	n	x
CCN(Cc1ccncc1)C(=O)c1ccc2c(c1)S(=O)(=O)c1ccccc1C2=O	n	n	n	n	n	n	x
O=C(N/N=C/c1cccs1)/C(=C/c1ccccc1)NC(=O)c1ccccc1	n	n	n	n	x	n	x
CCOC(=O)CC1C(=O)NCCN1c1nc2ccc(C)cn2c(=O)c1/C=C1\SC(=S)N(C(C)CC)C1=O (stereo unspecified)	x	x	n	n	n	x	+
CC(C)(C)NC1=CC(=O)OC12CCCCC2	n	n	n	n	n	n	x
O=C(CN(c1cccc(C(F)(F)F)c1)S(=O)(=O)c1ccc(Cl)c([N+](=O)[O-])c1)NCc1ccccc1Cl	n	100	n	-3.7	n	n	n
Cc1nnc(NC(=O)c2sc3nc(-c4cccs4)cc(C(F)(F)F)c3c2N)s1	n	n	106	n	n	+	n	CHOP confirm=94
O=[N+]([O-])c1ccc(-c2ccc(/C=N/Nc3nc(N4CCCCC4)nc(N4CCCCC4)n3)o2)cc1	n	n	95	n	n	+	n
Cc1ncc(CCl)c2c1OC(C)(C)OC2	n	n	n	-4.4	x	n	n
Cc1ccc(CNC(=O)COC(=O)[C@@H]2CC(O)CN2S(=O)(=O)c2ccc3c(c2)OCCO3)cc1 (stereo partly specified)	n	n	n	n	n	n	x
CCNC(=O)COc1cc(C)c(Cl)c(C)c1	n	n	n	n	n	n	x
CCCCCCc1cc2cc(C(=O)NC)c(=N)oc2cc1O	n	58	x	-7.5	x	n	+
C/C(=N/NC(=O)CCCOc1ccc(Cl)cc1Cl)c1ccc(C)o1	n	n	n	n	n	n	x
COc1ccc(CC(=O)NNC(=O)c2c(-c3ccccc3Cl)noc2C)cc1OC	x	x	n	n	n	x	x
O=C1C=C(c2ccc(Cl)cc2)OC2(CCCC2)O1	n	n	n	n	n	n	x
FC(F)(F)c1cc(-c2ccco2)nc2ncnn12	n	n	n	n	n	n	x
CCOC(=O)C1(CCCc2ccccc2)CCN(C(=O)C2=C(C)OCCO2)CC1	n	n	n	-3.5	n	n	u
O=C(/C=C/C=C/c1ccccc1)c1ccco1	x	x	n	-4.3	n	x	n
Cc1c(/C=C/C(=O)c2ccc(C(C)C)cc2)cnn1C	n	n	n	n	n	n	x
CC(C)(C)c1cnnn1-c1ccc(C(=O)CCl)cc1	n	69	111	-4.1	n	n	+	CHOP confirm=n
Cc1cc(C)c(C(=O)N2CCCC(CNC(=O)C3(c4ccc(Cl)cc4)CC3)C2)c(=O)[nH]1 (stereo unspecified)	n	n	n	n	n	n	x
SMILES	MT stabilizer	Lmaj promast	CHOP inh	Dynein transport	bCat nuc transl	Autophagy mod	Dynein confirm	others
CCOc1ccccc1N1C(=O)CC(Sc2n[nH]c(-c3ccccc3)n2)C1=O (stereo unspecified)	n	n	n	-4.1	n	n	+
O=C(CCl)N1N=C(c2ccco2)CC1c1cccs1 (stereo unspecified)	n	90	90	-4.3	n	n	+
COC(=O)C(=Cc1ccccc1[N+](=O)[O-])C(=O)OC	x	x	n	-5.4	n	x	+
N#C/C(=C/c1ccc(N2CCCCC2)o1)C(=O)Nc1ccc2ccccc2c1	n	n	n	-4	n	x	+
N#C/C(=C/c1ccc(N2CCCCC2)o1)C(=O)Nc1ccc(Cl)cc1	n	n	n	n	n	+	n
COc1cc2c3c(c1)/C(=C1/SC(NC(C)=O)=NC1=O)C(=O)N3C(C)(C)C=C2C	n	n	n	n	x	n	x
Cc1nc([N+](=O)[O-])c(Br)n1CC(=O)c1ccc2ccccc2c1	n	100	103	-4.3	x	n	+	CHOP confirm=n
CC(=O)Nc1ccc(OCC(=O)NCc2ccc3c(c2)OCO3)cc1	n	n	n	n	n	n	x
COC(=O)c1ccc(-n2c(C)cc(C(=O)COC(=O)CNS(=O)(=O)c3ccc(C)cc3)c2C)cc1	n	n	n	n	n	n	x
CC(C)NC(=O)C12CC3CC(C1)CC(n1cnc(Cl)n1)(C3)C2	n	n	n	n	x	n	x
Cc1cc(C(=O)c2ccccc2)c(NC(=O)CN2CCOCC2)s1	n	n	n	n	n	n	x
COc1ccc(-c2csc(N3C(=O)C4C5c6ccccc6C(c6ccccc65)[C@@H]4C3=O)n2)cc1 (stereo partly specified)	n	n	n	n	n	n	x
CCOCCCn1c(SCC(=O)NCc2ccc3c(c2)OCO3)nc2ccccc2c1=O	n	n	n	n	n	n	x
Cc1cc(C(=O)NCCc2ccccc2)c2cc(F)ccc2n1	n	n	n	n	n	n	x
Cc1ccc(-n2[nH]c(C)c(/C=N/Nc3ccc([N+](=O)[O-])cc3[N+](=O)[O-])c2=O)cc1	n	n	n	n	n	n	x
CC(=O)NCc1ccc(C(=O)CCl)s1	n	100	108	-5	n	n	+	CHOP confirm=107
O=C(Nc1ccccc1)C1=C(O)CC(c2ccco2)CC1=Nc1ccccc1 (stereo unspecified)	n	n	n	n	x	n	x
CCCCCCC(=O)N(O)C1CC(=O)N(c2ccc(F)cc2)C1=O (stereo unspecified)	x	x	n	-4.7	n	x	+
Cc1ccc(NC(=O)c2cc([N+](=O)[O-])ccc2NCc2cccnc2)cc1	n	n	n	n	n	n	x
O=C1ON=C(c2ccccc2)/C1=C/c1ccc(-c2ccccc2[N+](=O)[O-])o1	n	100	104	-5.9	n	n	+
CCN(CC)c1ccc([N+](=O)[O-])cc1C(=O)N1CCOCC1	n	n	n	n	n	n	x
CCOC(=O)c1c(-c2ccc(C)o2)csc1NC(=O)CSc1nncs1	n	n	n	-4	n	n	n
O=C(CN1CCN(S(=O)(=O)c2ccccc2[N+](=O)[O-])CC1)NC(=O)NCc1ccco1	n	n	n	-3.6	n	n	n
CC(=O)NCc1ccc(C(=O)CCl)cc1	n	93	106	-6.8	n	n	+	CHOP confirm=n
Cc1ccc(C(=O)/C=C\C(=O)c2ccc(C)cc2)cc1	n	100	102	-7.2	n	+	+	CHOP confirm=n
CCOC(=O)c1cc(C(=O)OCC)c(=O)[nH]c1N1CCCC1	n	n	n	n	n	n	x
COc1cccc(C2c3c(-c4ccccc4O)n[nH]c3C(=O)N2Cc2ccco2)c1 (stereo unspecified)	x	x	n	n	n	x	x

Screening data: PubChem, several laboratories
